# Source: PubChem (several laboratories)
# This is a sample that favours compounds with a hit; in the whole collection about 6.4% have one here.
# H69AR inhibit – blocks growth of human H69AR lung tumor cells; H69AR lung tumor viability, ATP luminescence, 72 h; hits give low values; viability, % at 10 µM; 6% of 85,000 active;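 active = viability at or below 40%; inactive = viability above 40%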;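 also: multidrug resistant small cell line overexpressing MRP-1 efflux transporter; 100% = mean luminescence of untreated control wells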
# E coli WT exp – E. coli BW25113 growth inhibition, expanded screen; OD600 absorbance; growth inhibition, % at 100 µM; 0.15% of 98,000 active;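 active = growth inhibition above about 50% at one test dose, limit read from the data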;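 also: growth measured after 20 h incubation at 37 °C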
# Ecoli tolC – growth inhibitors of E. coli BW25113 tolC mutant. OD615. growth inhibition, % at 10 µM (by protocol). 2.2% of 65,000 active;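 active = growth inhibition at or above a cutoff equal to the mean over every tested compound plus 3 SD, cut at about 60% in these data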;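 also: growth measured after 20 h incubation at 37 °C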
#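 signal = optical density read at 615 nm | test system = E. coli ΔtolC::kan strain BW25113 | timing = 20 h compound exposure of bacteria at 37 °C | buffer or medium = LB medium plus 50 µg/mL kanamycin | compound dosing = 10 µM final, single dose | evaluation = % inhibition of E. coli growth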
# Fibroblast inh – blocks proliferation of human lung fibroblasts; viability, % at 10 µM; AID 719; 1.1% of 85,000 active; LL 47 human lung fibroblast viability, ATP luminescence; hits give low values;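 active = viability at or below 50% in the single dose screen; inactive = viability above 50%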;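 also: compound exposure lasted 72 h before the ATP readout; 100% = median luminescence of untreated cell-only wells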
#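 Material: Human LL 47 lung fibroblast cells | Input: 1,150 cells/well | Buffer or medium: IMEM plus 15% FBS | Compound dosing: 0.1% DMSO in all compound wells | Times: Overnight cell rest, 72 h compound treatment at 37 °C | Signal: CellTiter-Glo luminescence measuring cellular ATP | Measure: % viability versus median cells-only luminescence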
# Jurkat viability – reduces viability or proliferation of Jurkat cells; Jurkat E6.1 viability, ATP luminescence, 48 h; inhibition, % at 4 µM; 1.2% of 56,000 active; AID 463;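 active = inhibition above the mean inhibition of all tested compounds plus 3 SD, cut at about 28% in these data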
# HUVEC prolif 384 – inhibitors of human endothelial cell proliferation; HUVEC proliferation, CellTiter-Glo luminescence, 72 h; hits give low values; viability, % at 10 µM (by protocol); 1.1% of 86,000 active; AID 648;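 active = viability at or below 30%; inactive = viability above 30%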;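 also: 100% = median luminescence of DMSO-only cell control wells on each plate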
# Active calls of the source: *; . = not tested or not shown.
SMILES,H69AR inhibit,E coli WT exp,Ecoli tolC,Fibroblast inh,Jurkat viability,HUVEC prolif 384
CCOc1ccc(C2=Nn3c(nnc3-c3ccccn3)SC2)cc1,29.9*,-6.0,20.9,94.0,.,95.2
COc1ccc(-n2c(SCCC#N)nnc2-c2cc(Cl)ccc2OC)cc1Cl,24.5*,-13.0,24.0,62.0,10.3,50.5
CCn1cc(C(=O)NC2CCCCC2C)c(=O)c2ccc(C)nc21 (stereo not drawn),70.5,92.0*,100.0*,.,3.9,96.7
Cc1ccc(NCc2nnc(SCc3ccc(C#N)cc3)n2Cc2ccco2)c(C)c1,73.4,-18.0,61.0*,84.8,8.0,104.7
CCCc1nc(SCC(=O)N2c3ccccc3CC2C)c2c(C)c(C)sc2n1 (stereo not drawn),.,2.0,.,.,.,.
CCC(C)Nc1nc(-c2cccc(OC)c2O)nc2ccccc12 (stereo not drawn),4.9*,-9.0,11.9,75.1,.,55.5
CSc1nccc(-c2nn(-c3ccc(C)cc3)ccc2=O)n1,24.0*,6.0,.,58.0,.,47.9
CCOC(=O)c1[nH]c(C)c(C(=O)NC)c1C,96.0,3.0,-11.6,98.3,0.4,102.3
Cn1c(N2C(=O)CC(Cc3ccccc3)C2=O)nc2ccccc21 (stereo not drawn),94.1,.,.,99.0,.,106.3
CCCCc1c(C)nn(-c2nnc3c4ccccc4n(CC)c3n2)c1C,63.6,0.0,75.3*,87.0,1.0,34.9
COc1ccccc1N1CCN(S(=O)(=O)c2cnc[nH]2)CC1,88.7,-9.0,-7.1,108.0,12.8,95.2
O=C1c2[nH]nc(-c3ccccc3O)c2C(c2ccc(F)cc2)N1Cc1ccco1 (stereo not drawn),1.8*,0.0,100.0*,92.3,3.6,79.3
O=c1c(Sc2ccccc2)c(C(F)(F)F)[nH]n1-c1ccccc1,95.5,2.0,.,99.7,.,64.7
C=CCn1c(=O)[nH]c2cc(C(=O)N3CCN(c4cc(C)ccc4C)CC3)ccc2c1=O,25.4*,-10.0,17.9,89.0,.,58.3
CCCc1cc(-c2nc(N)ncc2-c2ccc3c(c2)OCCCO3)c(O)cc1OC,28.1*,-6.0,0.6,95.2,.,39.4
CCOC(=O)c1c(NC(=O)C(F)(OC)C(F)(F)F)sc(C(=O)N2CCCCC2)c1C (stereo not drawn),71.5,-9.0,77.7*,87.0,5.1,94.4
Cc1csc(NC(=O)CSc2nnc(-c3ccc(S(=O)(=O)N4CCCC4)cc3)o2)n1,33.8*,-9.0,-2.5,95.8,5.1,113.0
CCCc1nc2ccccc2c(C(=O)OCC(=O)Nc2cccc(S(=O)(=O)N3CCOCC3)c2)c1CC,34.8*,-5.0,.,100.7,.,55.0
CCOc1ccc(N2C(=O)C(Cl)=C(Nc3ccccc3O)C2=O)cc1,53.3,-4.0,.,103.4,.,92.3
Cc1nn(-c2ccccc2)c(OC(=O)c2cccs2)c1S(=O)(=O)c1ccc([N+](=O)[O-])cc1,7.9*,-4.0,.,99.6,.,87.9
Cn1c(=O)c2c(nc(SCC(=O)NC3CCCCC3)n2C)n(C)c1=O,88.6,.,-0.3,85.2,0.3,93.8
Cc1nn(Cc2ccc(Cl)cc2Cl)c(C)c1NC(=O)CCl,1.6*,.,.,23.2*,.,75.0
N#Cc1cc(-c2ccc(Cl)cc2)cn(Cc2c(Cl)cccc2Cl)c1=O,.,1.0,.,.,.,.
Cc1cc(C(=O)CSc2n[nH]c(N)n2)c(C)n1-c1ccc(F)cc1,39.9*,.,.,93.6,.,93.9
CCCCN(C)S(=O)(=O)c1ccc(C(=O)Nc2nnc(-c3cccs3)o2)cc1,34.9*,1.0,100.0*,66.0,28.3*,5.1*
SMILES,H69AR inhibit,E coli WT exp,Ecoli tolC,Fibroblast inh,Jurkat viability,HUVEC prolif 384
CCc1ccc(C(=O)CN(C#N)c2nc(C)cc(C)n2)cc1,60.2,-7.0,.,91.6,.,55.4
O=C(ONc1ccc(N=NC(=O)c2ccccc2O)cc1)c1ccccc1,11.6*,-25.0,.,70.1,.,36.5
Cn1c(-c2ccc(F)cc2)cnc1NCc1ccccc1,74.3,21.0,22.9,93.3,2.3,94.4
O=C(c1cc2c(=O)oc3ccccc3c2s1)N1CCN(c2ccccn2)CC1,88.9,.,22.0,99.8,.,43.2
Oc1c(CN2CCOCC2)cc(COCc2ccccc2)c2cccnc12,.,.,45.1,.,53.9*,.
O=C(NCC1CCN(c2ccc(S(=O)(=O)N3CCOCC3)cc2)CC1)c1ccc(Cl)cc1,35.3*,-7.0,.,86.4,.,88.3
CCOc1ccc2cc(C#N)c(SCC(=O)NC(C)CC)nc2c1 (stereo not drawn),28.6*,-4.0,-4.2,101.7,2.0,68.4
COc1ccc(CCC(=O)NC2=NCCS2)cc1OC,72.2,.,-20.1,96.9,-9.9,102.2
Cc1ccccc1-n1cnc2cc(NCc3cccs3)ccc21,20.1*,-5.0,.,68.9,.,77.3
COc1ccc(OC)c(NC(=O)CSc2nnc(N)s2)c1,85.1,3.0,-14.6,94.5,-8.4,84.5
COc1ccc(OC)c(C(=O)CSc2nnc(Cc3cccs3)n2C)c1,93.3,10.0,5.5,99.6,11.7,98.8
COC(=O)c1cc(=O)nc2sc(-c3cccs3)nn12,103.9,-3.0,-25.3,99.0,.,94.7
Cc1ccc(-c2cc(-c3ccc(C)o3)nc(N)c2C#N)cc1,37.0*,-1.0,1.2,95.6,-7.8,80.2
CC(C)CCn1c(SCc2ccc(Cl)cc2)nc2c1c(=O)[nH]c(=O)n2C,28.3*,-17.0,-0.6,75.0,-0.1,65.5
CCOC(=O)c1oc2ccccc2c1NC(=O)c1cccc(OC)c1OC,29.8*,-5.0,55.2,88.6,5.1,62.8
COc1ccccc1OC(=O)c1cc(Cl)nc2ccccc12,.,-19.0,.,.,.,.
CCCCCCCCc1nnc(NC(=O)c2ccco2)s1,100.8,-24.0,.,112.2,.,93.4
COc1ccccc1N1CCN(C(c2ccccc2Cl)c2nnnn2C(C)(C)C)CC1 (stereo not drawn),.,-11.0,63.5*,.,-1.9,.
c1ccc2[nH]c(SCCN3CCOCC3)nc2c1,87.0,6.0,-7.1,97.4,2.8,102.5
CCOc1ccc(NS(=O)(=O)c2ccc3[nH]cc(C(=O)NC(C)CC)c(=O)c3c2)cc1 (stereo not drawn),97.8,-1.0,100.0*,93.8,4.2,85.9
Cc1noc(C)c1C(=O)N1CCc2ccccc21,90.2,-1.0,-11.3,95.4,-0.9,97.2
NC(=O)C1CCN(Cc2nc(-c3ccccc3)no2)CC1,85.5,3.0,-4.7,105.8,-6.6,93.7
Cc1cc(C(=O)CSc2n[nH]c(N)n2)c(C)n1-c1ccccc1,.,-7.0,.,.,.,.
CCN(CC)c1ccc2c(C)c(-c3ccc(N)cc3)c(=O)oc2c1,51.3,2.0,7.2,96.6,.,79.4
COc1ccccc1CNC(=O)c1nn(-c2ccc(C)cc2)c(=O)c2c1c1ccccc1n2C,5.2*,-6.0,.,62.1,.,71.3
CC(C)(C)OCC(NC(=O)C(CC(N)=O)NC(=O)OC(C)(C)C)C(=O)OC(C)(C)C (stereo not drawn),87.5,1.0,-38.0,106.2,2.9,87.4
CCOC(=O)c1c(C)n(C)c2cc(Br)c(C)cc12,97.2,0.0,.,99.2,.,98.4
